# Screens as filed in PubChem BioAssay.
# NR3A LBD binder = modulators (binders) of human NR3A ligand-binding domain; NR3A LBD differential scanning fluorimetry, Tm shift; 0% = protein alone, 100% = glycine-bound protein; Tm shift relative to glycine control, % at 25 µM; hit rate 2.5% among 340,000;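 active = melting temperature shift of at least 10% of the positive control shift, at one fixed dose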
# GASC-1 inh = blocks human GASC-1 demethylase activity | Q9H3R0 | inhibition, % at 2.35 µM | GST-JMJD2C(1-420) H3K9me3 demethylation, DELFIA europium | AID 2099 | hit rate 0.069% among 330,000;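 active = more than half of a compound's replicate wells show inhibition beyond 50%, single wells judged on their own value; inconclusive = some, but no more than half, of replicates pass 50% inhibition; inactive = no replicate passes 50% inhibition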;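 note: signal counts dimethyl H3K9 product captured on neutravidin plate; 0% = median of DMSO wells and 100% = 0.3 times that DMSO median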
# Target sequence (Q9H3R0 1-420 limits assumed): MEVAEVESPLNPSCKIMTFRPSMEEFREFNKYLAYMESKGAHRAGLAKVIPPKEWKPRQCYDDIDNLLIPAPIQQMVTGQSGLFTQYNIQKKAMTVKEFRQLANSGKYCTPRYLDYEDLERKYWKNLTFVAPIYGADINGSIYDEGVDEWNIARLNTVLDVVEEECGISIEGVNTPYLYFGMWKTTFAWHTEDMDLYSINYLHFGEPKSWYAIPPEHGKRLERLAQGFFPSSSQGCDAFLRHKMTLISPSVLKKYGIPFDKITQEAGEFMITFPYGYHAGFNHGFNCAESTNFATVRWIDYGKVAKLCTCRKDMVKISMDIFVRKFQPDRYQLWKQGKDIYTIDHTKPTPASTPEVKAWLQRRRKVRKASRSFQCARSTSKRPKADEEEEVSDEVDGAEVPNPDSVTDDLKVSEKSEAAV
# Rtt109 Vps75 = C. albicans Rtt109 histone acetyltransferase inhibition. purified Rtt109/Vps75, ThioGlo CoA-SH fluorescence, 4 h. inhibition, % at 34.9 µM. hit rate 0.16% among 330,000. Q5AAJ8;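 active = inhibition of at least 50% in every replicate; inconclusive = best replicate reaches 50% inhibition but some replicates fall short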
# T cell modulator = T cell immune modulation candidate | 2C CD8+ T cell-vesicle binding, flow cytometry; active compounds read low | response (vesicle binding), % at 7 µM | hit rate 0.068% among 330,000;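 active = response, share of CD8 T cells binding vesicles, and their 90th percentile fluorescence all below set limits, cut at about 80% in these data, passing the limit was not always enough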;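 note: values below 100% mean blocked vesicle binding to the CD8+ T cells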
#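 Benchmarks: naked versus QL9-loaded vesicles / Assay system: purified 2C TCR transgenic mouse naive CD8+ T cells / Technique: high-throughput flow cytometry with anti-B7-1 and anti-CD8 staining / Timing: Cell–vesicle co-incubation 1.5 h at 37 °C, staining 20 min on ice / Read-out: percent CD8+ FL2 mean versus row control / Probe or stimulus: QL9-loaded Drosophila micro-vesicles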
# An asterisk follows results filed as active; ? = inconclusive; . = no result given. Rows were chosen to be rich in hits. Some 2.8% of all compounds tested hit in one or more screens of this group.
SMILES,NR3A LBD binder,GASC-1 inh,Rtt109 Vps75,T cell modulator
O=S(=O)(NCc1cccnc1)c1ccc2ccccc2c1,-4,7,-8,205
O=C(Nc1nc2ccccc2[nH]1)c1ccccc1[N+](=O)[O-],0,-7,3,30*
COC(=O)N/N=C/c1c(C)c(C(=O)c2ccc(F)cc2)n2ccccc12,1,21,-6,330
Cc1ccc(NC(=O)CN(C)C(=O)c2cccnc2Nc2cccc(C(F)(F)F)c2)cc1,16*,11,5,289
Cc1cccc(OCCCC(=O)NC2CCCCC2)c1,0,2,1,385
O=C(NCC(c1ccco1)N1CCCC1)c1ccc(S(=O)(=O)Nc2ccccc2F)cc1 (stereo unspecified),0,-4,-1,76
Cc1ccc(S(=O)(=O)Nc2ccc(-c3nnc(SCc4ccccc4Cl)o3)cc2)cc1,26*,-4,-4,358
CSc1ccccc1NC(=O)COC(=O)CCc1ccccc1,14*,-1,-21,546
Cc1cc(C)c(O)c(-c2n[nH]c3c2C(c2cccc(O)c2)N(Cc2ccco2)C3=O)c1 (stereo unspecified),0,-16,5,225
O=C(CCCc1c[nH]c2ccccc12)NCCc1c[nH]c2ccccc12,15*,3,7,196
Oc1ccc(C[C@H]2CNC(=S)N2CCc2cc(C(F)(F)F)cc(C(F)(F)F)c2)cc1,31*,-3,1,.
Cc1noc(C)c1COc1ccccc1C(=O)NC(C)c1ccc(F)cc1 (stereo unspecified),0,.,-5,.
CNC(=O)c1cc2c(s1)-c1ccccc1CC2,0,-16,5,141
COc1cc2c(cc1OC)CN(C(=O)CSc1n[nH]c(N)n1)CC2,-1,54*,4,252
O=C(COC(=O)c1ccc(CO)cc1)Nc1ccc(OC(F)F)cc1,16*,5,-7,658
O=C(N/N=C/c1cccc(O)c1)c1ccc(COc2ccccc2Br)cc1,35*,-2,-1,250
CCCOc1ccc(-c2c(C(=O)N/N=C/c3ccc(OCC)cc3)nnn2-c2nonc2N)cc1,5,2,-3,276
CCC(C(=O)OCC(=O)Nc1cc(Cl)cc(Cl)c1)c1ccccc1 (stereo unspecified),12*,74,-8,130
CCOC(=O)C1=C(C2=CCCCC2)c2ccc(OC)cc2N(S(=O)(=O)C(F)(F)F)C1C(=O)OCC (stereo unspecified),-2,.,-3,.
O=C(C[C@@H]1C/C=C/CC[C@@H](Cc2ccc(F)cc2)C(=O)OC[C@H](Cc2ccccc2)NC1=O)N[C@H](CO)Cc1ccccc1,-1,-3,-4,0
COc1ccc(-c2n[nH]c(C)c2-c2cnn(-c3ccccc3)c2)c(O)c1C,24*,1,13,244
CCc1nn(CCCC(=O)NCc2ccc(OC(C)C)cc2)c(=O)c2cc3occc3n12,16*,9,25,161
CC(C)c1ccc(NC(=O)c2cc(S(=O)(=O)NCC3COc4ccccc4O3)ccc2F)cc1 (stereo unspecified),19*,-6,5,218
COc1ccc(NC(=O)COC(=O)CCCc2c[nH]c3ccccc23)cc1,21*,0,.,178
CC1CC(C#N)N(N(C)C)C1=C(C#N)C#N (stereo unspecified),17*,28,7,311
SMILES,NR3A LBD binder,GASC-1 inh,Rtt109 Vps75,T cell modulator
Cc1ccc(C)c(SCC(=O)Nc2cccc(S(=O)(=O)NC3=NCCCCC3)c2)c1,-2,-2,10,0
CC(C)(C)NC(=O)COc1ccc2oc3c(c2c1)CCCC3,-2,11,10,214
CC(C)=CCc1c(O)cc2c(=O)c3ccc(O)cc3oc2c1O,25*,9,4,460
CCN1CCN(c2ccc(S(=O)(=O)N3CCOCC3)cc2NC(=O)C2CCC(C(C)(C)C)CC2)CC1 (stereo unspecified),19*,.,9,.
O=C(COC(=O)c1ccc(F)c(S(=O)(=O)N2CCOCC2)c1)NCCc1ccc(F)cc1,-2,1,-8,270
CCOc1ccccc1N1CC(C(=O)NC2CCCCCC2)CC1=O (stereo unspecified),-1,-7,10,262
O=C(NCCc1c[nH]c2ccccc12)C(F)(F)F,-19,-6,0,199
Cc1ccc(C)c(N2CCN(C(=O)CCc3nc(-c4ccc(Br)cc4)no3)CC2)c1,17*,.,-17,.
CCOc1ccccc1N1CCN(S(=O)(=O)c2cc(C)ccc2OC)CC1,37*,2,-5,700
CCn1c(O)c(/C=C2\C=NN=C2c2ccc(C)cc2)sc1=S,12*,4,3,289
O=c1c2ccccc2c(-c2cccc(C(F)(F)F)c2)nn1-c1ccccc1,1,-41,-8,312
CCc1sc(C(=O)Nc2cccc(C(C)=O)c2)cc1C,0,10,52*,86
O=C(O)C(Cc1ccccc1)N1C(=O)c2c(Cl)c(Cl)c(Cl)c(Cl)c2C1=O (stereo unspecified),11*,7,.,561
CCCN(CCC)Cc1c(C(=O)N/N=C/c2ccoc2)nnn1-c1nonc1N,5,23,4,173
CC1CCCN(c2ccc(/C=C(\C#N)c3nn(-c4ccccc4)c(N)c3C#N)cc2[N+](=O)[O-])C1 (stereo unspecified),12*,22,-4,173
O=C(Nc1ccccc1)Nc1nc(-c2ccc(Cl)cc2)cs1,-8,-3,8,315
COC(=O)c1c(NC(=O)c2ccccc2OC)sc(C(=O)N2CCOCC2)c1C,-2,6,-9,205
O=C(Nc1ccccc1C(=O)O)c1cccc(C(=O)Nc2ccccc2C(=O)O)c1,10*,0,6,170
CS(=O)(=O)N(CC(=O)Nc1ccc(CC#N)cc1)c1ccc(C23CC4CC(CC(C4)C2)C3)cc1,26*,-2,0,252
C#CCOCCOCCOCCNc1nc(N2CCN(C(=O)CCCCCCCCCCNC(=O)[C@H]([C@@H](C)CC)n3cc(CCCCCN)nn3)CC2)nc(N2CCN(C(=O)CCCCCCCCCCNC(=O)[C@@H]([C@H](C)CC)n3cc(CCCCCN)nn3)CC2)n1,.,.,.,358
CCOc1ccccc1C(=O)Nc1cc(Cl)ccc1O,16*,-4,13,389
O=C(CSc1ncccn1)n1c2c(c3ccccc31)CCCC2,-45,-3,.,223
Cc1ccc(NC(=O)CN(C)C(=O)/C=C/c2ccc3c(c2)OCO3)cc1,3,-2,-1,579
O=C(Nc1nc(-c2ccc(S(=O)(=O)N3CCOCC3)cc2)cs1)c1ccccc1,-3,-14,7,217
COc1ccc(CCNC(=O)c2cc(-c3ccc(C)c(C)c3O)n[nH]2)cc1OC,-3,1,-5,216
SMILES,NR3A LBD binder,GASC-1 inh,Rtt109 Vps75,T cell modulator
Cc1ccc(NC(=S)Nc2nc(CC(=O)Nc3ccccc3)cs2)cc1,17*,-6,0,916
S=C(NCCc1ccccc1)Nc1ccc(Nc2ccccc2)cc1,23*,0,14,476
Cc1cc(C)c2c(=O)n(CC(=O)NCCCN3CCN(c4ccccc4F)CC3)sc2n1,3,-9,.,284
CC(OC(=O)c1c2c(nc3ccccc13)/C(=C\c1ccc3c(c1)OCO3)CCC2)C(=O)Nc1ccc(S(N)(=O)=O)cc1 (stereo unspecified),22*,.,-7,.
COC(=O)c1ccc(N=NN2CCCCCC2)cc1,17*,6,45,401
CSc1nc2ccc(NC(=O)c3ccc(F)c(F)c3)cc2s1,28*,-50,0,190
OC[C@@H]1[C@@H](c2ccccc2)C(c2cccc(Cl)c2)=NN1c1ccccc1,26*,.,0,.
COc1ccc(N=C2SC(CC(=O)Nc3ccccc3)C(=O)N2Cc2ccccn2)cc1 (stereo unspecified),-6,3,9,206
NC(=S)n1[nH]c(-c2ccc([N+](=O)[O-])cc2)c(N=Nc2ccccc2[N+](=O)[O-])c1=O,-2,.,11,.
